Measured values as given in ChEMBL document CHEMBL1133118 (J Med Chem, 2000).
Values belong to the compound of their own block, whether it stands above or below them.

What was measured:
Adenosine receptor A1 [1] = target: T1, Adenosine receptor A1 (Homo sapiens, UniProt P30542); experiment: Displacement of [3H]DPCPX from human adenosine A1 receptor expressed in CHO cells; range 327-462; type: cell-based
T1 sequence (P30542 whole entry): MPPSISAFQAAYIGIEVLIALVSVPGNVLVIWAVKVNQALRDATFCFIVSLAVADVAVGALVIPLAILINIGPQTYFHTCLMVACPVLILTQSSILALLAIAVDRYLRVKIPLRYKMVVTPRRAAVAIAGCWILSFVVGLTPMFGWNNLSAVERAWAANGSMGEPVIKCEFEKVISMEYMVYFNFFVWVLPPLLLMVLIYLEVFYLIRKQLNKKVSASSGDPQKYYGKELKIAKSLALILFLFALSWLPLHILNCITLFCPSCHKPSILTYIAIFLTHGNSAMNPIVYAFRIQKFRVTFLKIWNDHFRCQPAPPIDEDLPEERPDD

Adenosine receptor A2a [2] = target: T2, Adenosine receptor A2a (Homo sapiens, UniProt P29274); experiment: Displacement of [3H]-SCH- 58261 from human adenosine A2A receptor expressed in CHO cells; range 3420-3788; type: cell-based
T2 sequence (P29274 whole entry): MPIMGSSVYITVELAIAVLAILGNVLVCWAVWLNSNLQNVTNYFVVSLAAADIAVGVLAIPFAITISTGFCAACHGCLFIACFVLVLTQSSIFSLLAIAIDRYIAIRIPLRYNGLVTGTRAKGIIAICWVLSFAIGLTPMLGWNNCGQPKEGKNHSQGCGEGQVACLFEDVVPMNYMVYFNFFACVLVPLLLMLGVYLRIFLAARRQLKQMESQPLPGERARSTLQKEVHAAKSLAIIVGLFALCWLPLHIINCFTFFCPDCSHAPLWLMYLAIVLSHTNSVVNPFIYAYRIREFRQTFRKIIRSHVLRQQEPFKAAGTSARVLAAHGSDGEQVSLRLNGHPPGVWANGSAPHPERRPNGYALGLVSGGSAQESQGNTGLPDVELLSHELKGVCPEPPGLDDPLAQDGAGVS

Adenosine receptor A2b [3] = target: T3, Adenosine receptor A2b (Homo sapiens, UniProt P29275); experiment: Displacement of [3H]DPCPX from Adenosine A2b receptor expressed in […]; range 1681-1961; type: cell-based
T3 sequence (P29275 whole entry): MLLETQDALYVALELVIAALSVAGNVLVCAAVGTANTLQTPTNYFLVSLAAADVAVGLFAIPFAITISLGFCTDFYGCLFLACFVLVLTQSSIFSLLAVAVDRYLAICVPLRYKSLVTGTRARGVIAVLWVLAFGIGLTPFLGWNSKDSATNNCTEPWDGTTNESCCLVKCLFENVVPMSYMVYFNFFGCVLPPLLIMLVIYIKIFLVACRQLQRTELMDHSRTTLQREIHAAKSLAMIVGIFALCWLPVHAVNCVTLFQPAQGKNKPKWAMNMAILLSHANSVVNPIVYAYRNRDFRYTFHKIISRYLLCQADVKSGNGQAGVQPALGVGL

[4] = target: Adenosine receptors; A1 & A3 (Homo sapiens) (UniProt P30542+P0DMS8); experiment: Ratio of binding affinity of human A1 receptor to that of human A3 receptor; type: protein assay
Procedure, shortened: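 Ki ratio from displacement in CHO membranes, 6–8 concentrations, n=3-6, filtration counting. A1: 1 nM [3H]DPCPX, 50 μg protein, 120 min at 25 °C, nonspecific with 10 μM CHA. A3: 1 nM [3H]MRE3008-F20, 50 μg protein, Tris/10 mM MgCl2 pH 7.4, 120 min at 4 °C, nonspecific with 1 μM MRE3008-F20.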

[5] = target: Adenosine receptors; A2b & A3 (Homo sapiens) (UniProt P29275+P0DMS8); experiment: Ratio of binding affinity of human A2B receptor to that of human A3 receptor; type: protein assay
Procedure, shortened: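 Ki ratio, n=3-6, 6–8 concentrations. A2B in HEK-293 membranes (20 μg): 40 nM [3H]DPCPX, 50 mM Tris HCl, 10 mM MgCl2, 1 mM EDTA, 0.1 mM benzamidine pH 7.4, 2 IU/mL adenosine deaminase, 60 min at 25 °C, nonspecific with 100 μM NECA. A3 in CHO membranes (50 μg): 1 nM [3H]MRE3008-F20, 120 min at 4 °C.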

[6] = target: T4, Adenosine receptor A3 (Homo sapiens) (UniProt P0DMS8); experiment: Percentage of blockade by 1 uM of the inhibition by 100 nM IB-MECA-inhibited cAMP accumulation in CHO cells expressing human adenosine A3 receptor.; type: functional, cell-based
T4 sequence (whole entry): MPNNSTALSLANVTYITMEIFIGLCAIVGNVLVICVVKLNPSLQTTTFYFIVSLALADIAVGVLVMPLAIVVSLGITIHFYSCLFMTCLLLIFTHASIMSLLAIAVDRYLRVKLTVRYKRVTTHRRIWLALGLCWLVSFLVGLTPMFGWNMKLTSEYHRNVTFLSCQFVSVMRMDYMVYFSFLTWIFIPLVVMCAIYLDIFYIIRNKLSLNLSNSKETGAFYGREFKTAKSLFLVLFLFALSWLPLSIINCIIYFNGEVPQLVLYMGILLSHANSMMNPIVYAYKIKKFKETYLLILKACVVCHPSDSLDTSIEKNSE
Procedure, shortened: (§1)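 CHO cells stably expressing human A3 receptor; membranes in 50 mM Tris HCl, 10 mM MgCl2, 1 mM EDTA pH 7.4 with 5 μM GTP, 0.5 mM […] and 2.0 IU/mL adenosine deaminase. Preincubated 10 min at 37 °C, then IB-MECA (100 nM) and/or antagonist with 1 mM ATP and 10 μM forskolin for 10 min. Boiled 2 min. cAMP read by [3H]cAMP competition with adrenal binding protein.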

Adenosine receptor A3 [7] = target: T5, Adenosine receptor A3 (Homo sapiens, UniProt P0DMS8); experiment: biochemical
T5 sequence (P0DMS8 whole entry): T4 sequence (whole entry)

Adenosine receptor A2b [8] = target: T3, Adenosine receptor A2b; experiment: Displacement of [3H]DPCPX from Adenosine A2b receptor expressed in CHO cells; type: cell-based
Adenosine receptor A2a [9] = target: T2, Adenosine receptor A2a; experiment: Displacement of [3H]-SCH- 58261 from human adenosine A2A receptor expressed in CHO cells; type: cell-based
Adenosine receptor A1 [10] = target: T1, Adenosine receptor A1; experiment: Displacement of [3H]DPCPX from human adenosine A1 receptor expressed in CHO cells; range 2894-3460; type: cell-based
Adenosine receptor A3 [11] = target: T5, Adenosine receptor A3; experiment: Displacement of [3H]MRE3008-F20 from human adenosine A3 receptor expressed in CHO cells; range 34-76; type: cell-based
Adenosine receptor A2b [12] = target: T3, Adenosine receptor A2b; experiment: Displacement of [3H]DPCPX from Adenosine A2b receptor expressed in […]; range 1770-2327; type: cell-based
[13] = target: T4, Adenosine receptor A3 (Homo sapiens); experiment: Percent reversal of 100 nM IB-MECA-inhibited cAMP accumulation in CHO cells expressing human adenosine A3 receptor at 1 uM; range 73-110; type: functional, cell-based; procedure, shortened: as §1
Adenosine receptor A3 [14] = target: T5, Adenosine receptor A3; experiment: Displacement of [3H]MRE3008-F20 from human adenosine A3 receptor expressed in CHO cells; range 0.32-0.74; type: cell-based
Adenosine receptor A2a [15] = target: T2, Adenosine receptor A2a; experiment: Displacement of [3H]-SCH- 58261 from human adenosine A2A receptor expressed in CHO cells; range 150-207; type: cell-based
Adenosine receptor A1 [16] = target: T1, Adenosine receptor A1; experiment: Displacement of [3H]-DPCPX from human adenosine A1 receptor expressed in CHO cells; […]; type: cell-based
Adenosine receptor A3 [17] = target: T5, Adenosine receptor A3; experiment: Inhibition of cAMP accumulation in CHO cells expressing human adenosine A3 receptor; range 3.5-7.6; type: functional, cell-based
Adenosine receptor A2b [18] = target: T3, Adenosine receptor A2b; experiment: Displacement of [3H]DPCPX from Adenosine A2b receptor expressed in […]; range 226-301; type: cell-based
Adenosine receptor A2a [19] = target: T2, Adenosine receptor A2a; experiment: Displacement of [3H]-SCH- 58261 from human adenosine A2A receptor expressed in CHO cells; range 1220-1590; type: cell-based
Adenosine receptor A1 [20] = target: T1, Adenosine receptor A1; experiment: Displacement of [3H]DPCPX from human adenosine A1 receptor expressed in CHO cells; range 928-1297; type: cell-based
Adenosine receptor A3 [21] = target: T5, Adenosine receptor A3; experiment: Inhibition of cAMP accumulation in CHO cells expressing human adenosine A3 receptor; range 1.7-4.2; type: functional, cell-based
[22] = target: T4, Adenosine receptor A3 (Homo sapiens); conditions: CHO, 1 uM
Adenosine receptor A3 [23] = target: T5, Adenosine receptor A3; experiment: biochemical; remark: listed apart in the source
Adenosine receptor A3 [24] = target: T5, Adenosine receptor A3; experiment: Displacement of [3H]MRE3008-F20 from human adenosine A3 receptor expressed in CHO cells; range 1061-1245; type: cell-based
Adenosine receptor A2a [25] = target: T2, Adenosine receptor A2a; experiment: Displacement of [3H]-SCH- 58261 from human adenosine A2A receptor expressed in CHO cells; range 36-55; type: cell-based
Procedure, shortened: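 Membranes from CHO cells stably expressing human A2A receptor, grown in DMEM/F12 without nucleosides, resuspended in 50 mM Tris HCl, 10 mM MgCl2, pH 7.4; 50 μg protein/assay. Competition with [3H]SCH 58261 at 6–8 or more compound concentrations, 60 min at 25 °C; nonspecific binding with 50 μM NECA. Filtration on GF/B filters, scintillation counting; n=3-6.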

Adenosine receptor A2b [26] = target: T3, Adenosine receptor A2b; experiment: Displacement of [3H]DPCPX from Adenosine A2b receptor expressed in CHO cells; range 343-468; type: cell-based; conditions: in the assay text read “HEK-293 cells” for “CHO cells”
Procedure, shortened: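 Human recombinant A2B receptor was expressed in HEK-293 cell membranes (20 μg protein). Incubated with 40 nM [3H]DPCPX in 50 mM Tris HCl, 10 mM MgCl2, 1 mM EDTA, 0.1 mM benzamidine, pH 7.4, with 2 IU/mL adenosine deaminase, at least 6–8 test concentrations, 60 min, 25 °C. Nonspecific binding was taken with 100 μM NECA; n=3-6.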

Adenosine receptor A1 [27] = target: T1, Adenosine receptor A1; experiment: Displacement of [3H]DPCPX from human adenosine A1 receptor expressed in CHO cells; range 134-229; type: cell-based

Ki (Adenosine receptor A1 [1]): 389 nM
Ki (Adenosine receptor A2a [2]): 3600 nM
Ki (Adenosine receptor A2b [3]): 1820 nM
Ratio [4]: 5.5
Ratio [5]: 26
inhibition [6]: 32%
Ki (Adenosine receptor A3 [7]): 71 nM
Structure (SMILES): O=C(Nc1cccc(Cl)c1)Nc1nc2nn(CCc3cc(Br)c(Br)cc3Br)cc2c2nc(-c3ccco3)nn12

Ki (Adenosine receptor A2b [8]): > 10000 nM
Ki (Adenosine receptor A2a [9]): > 10000 nM
Ki (Adenosine receptor A1 [10]): 3160 nM
Ki (Adenosine receptor A3 [11]): 51 nM
Ratio [4]: 62
Ratio [5]: > 196
inhibition [6]: 40%
Structure (SMILES): O=C(Nc1cccc(Cl)c1)Nc1nc2nn(CCc3cccc4ccccc34)cc2c2nc(-c3ccco3)nn12

Ki (Adenosine receptor A2b [12]): 2030 nM
inhibition [13]: 90%
Ki (Adenosine receptor A3 [14]): 0.48 nM
Ki (Adenosine receptor A2a [15]): 176 nM
Ki (Adenosine receptor A1 [16]): 1530 nM
IC50 (Adenosine receptor A3 [17]): 5.1 nM
Ratio [4]: 3190
Ratio [5]: 4230
Structure (SMILES): C=CCn1cc2c(nc(NC(=O)Nc3ccc(OC)cc3)n3nc(-c4ccco4)nc23)n1

Ki (Adenosine receptor A2b [18]): 261 nM
Ki (Adenosine receptor A2a [19]): 1390 nM
Ki (Adenosine receptor A1 [20]): 1100 nM
IC50 (Adenosine receptor A3 [21]): 2.7 nM
Ratio [4]: 5480
Ratio [5]: 1300
inhibition [22]: 94%
Ki (Adenosine receptor A3 [23]): 0.2 nM
Structure (SMILES): COc1ccc(NC(=O)Nc2nc3nn(C)cc3c3nc(-c4ccco4)nn23)cc1

Ki (Adenosine receptor A3 [24]): 1150 nM
Ki (Adenosine receptor A2a [25]): 45 nM
Ki (Adenosine receptor A2b [26]): 400 nM
Ki (Adenosine receptor A1 [27]): 175 nM
Ratio [4]: 0.15
Ratio [5]: 0.35
inhibition [6]: 9%
Structure (SMILES): CC(C)(C)n1cc2c(nc(N)n3nc(-c4ccco4)nc23)n1
